In ChEMBL document CHEMBL1125426, “Muscarinic receptor subtype specificity of (N,N-dialkylamino)alkyl 2-cyclohexyl-2-phenylpropionates: cylexphenes (cyclohexyl-substituted aprophen analogues)” (J Med Chem, 1992):
pKi: −log10 of the molar value.

Assays:
[1] = target: T1, Muscarinic acetylcholine receptor M1 (Homo sapiens, UniProt P11229); assay: Antimuscarinic potency and subset specificity was characterised by its inhibition of the [3H]NMS Binding to Muscarinic acetylcholine receptor M1 subtype
T1 sequence (P11229 whole entry): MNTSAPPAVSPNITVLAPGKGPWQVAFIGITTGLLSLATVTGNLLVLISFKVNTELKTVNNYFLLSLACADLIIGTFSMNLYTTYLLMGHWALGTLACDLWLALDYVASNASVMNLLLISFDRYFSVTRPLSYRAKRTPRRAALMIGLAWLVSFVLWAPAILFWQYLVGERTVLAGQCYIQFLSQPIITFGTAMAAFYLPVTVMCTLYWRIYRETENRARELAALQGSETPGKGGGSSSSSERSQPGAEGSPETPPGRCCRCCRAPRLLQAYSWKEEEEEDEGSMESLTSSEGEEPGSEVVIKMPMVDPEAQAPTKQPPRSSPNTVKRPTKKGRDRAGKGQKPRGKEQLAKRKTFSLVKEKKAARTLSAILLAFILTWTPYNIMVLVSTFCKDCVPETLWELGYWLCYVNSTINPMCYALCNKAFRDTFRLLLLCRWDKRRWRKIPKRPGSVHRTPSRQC
In short: (§1)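 Membranes, by hypotonic lysis (2 mM Tris-HCl pH 7.2, 1 mM EDTA) and 50000g spins, from A9 L cells stably carrying cloned brain m1 or m3, heart (M2) or NG108-15 cells (M4). 150-300 µg protein incubated 60 min at 37 °C in PBS pH 7.2 with 0.5 nM [3H]NMS and varied compound levels. Filtration and scintillation counting. Nonspecific binding taken with 1 µM atropine. Ki from LIGAND with KD 235 (m1), 426 (M2), 164 (m3), 144 (M4) pM. Three to six experiments.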

[2] = target: T2, Muscarinic acetylcholine receptor M2 (Homo sapiens, UniProt P08172); assay: Antimuscarinic potency and subset specificity was characterised by its inhibition of the [3H]NMS Binding to Muscarinic acetylcholine receptor M2 subtype; in short: as §1
T2 sequence (P08172 whole entry): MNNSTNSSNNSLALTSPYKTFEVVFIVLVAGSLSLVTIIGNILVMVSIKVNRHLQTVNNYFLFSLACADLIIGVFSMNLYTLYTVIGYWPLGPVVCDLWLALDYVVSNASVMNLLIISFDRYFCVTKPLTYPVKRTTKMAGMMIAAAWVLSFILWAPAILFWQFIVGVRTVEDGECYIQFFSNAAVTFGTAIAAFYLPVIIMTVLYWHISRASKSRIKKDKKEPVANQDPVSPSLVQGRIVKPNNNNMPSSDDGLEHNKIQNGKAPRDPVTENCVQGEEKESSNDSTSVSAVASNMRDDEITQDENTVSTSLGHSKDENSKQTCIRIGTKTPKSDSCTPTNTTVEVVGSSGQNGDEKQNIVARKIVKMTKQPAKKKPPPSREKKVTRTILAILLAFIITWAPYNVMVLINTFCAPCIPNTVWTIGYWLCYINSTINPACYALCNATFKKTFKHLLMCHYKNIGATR

[3] = target: T3, Muscarinic acetylcholine receptor M3 (Homo sapiens, UniProt P20309); assay: Antimuscarinic potency and subset specificity was characterised by its inhibition of the [3H]NMS Binding to Muscarinic acetylcholine receptor M3 subtype
T3 sequence (P20309 whole entry): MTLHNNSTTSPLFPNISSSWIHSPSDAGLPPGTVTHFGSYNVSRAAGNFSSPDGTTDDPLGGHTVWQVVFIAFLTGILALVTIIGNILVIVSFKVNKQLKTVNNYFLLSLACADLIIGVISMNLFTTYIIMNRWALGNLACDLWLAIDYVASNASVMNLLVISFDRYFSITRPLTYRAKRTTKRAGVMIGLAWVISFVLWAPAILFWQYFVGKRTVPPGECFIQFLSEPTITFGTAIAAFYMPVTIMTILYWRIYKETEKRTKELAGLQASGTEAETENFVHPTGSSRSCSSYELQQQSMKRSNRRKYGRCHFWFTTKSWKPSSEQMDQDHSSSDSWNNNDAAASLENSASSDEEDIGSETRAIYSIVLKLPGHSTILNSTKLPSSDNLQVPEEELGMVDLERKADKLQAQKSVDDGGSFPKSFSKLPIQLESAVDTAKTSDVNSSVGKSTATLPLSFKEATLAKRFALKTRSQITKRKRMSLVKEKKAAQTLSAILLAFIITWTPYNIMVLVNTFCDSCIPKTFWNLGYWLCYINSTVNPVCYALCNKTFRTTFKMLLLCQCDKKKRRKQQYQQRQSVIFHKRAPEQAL
In short: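 Membranes from A9 L cells stably transfected with cloned m3 receptor (brain library), lysed in 2 mM Tris-HCl pH 7.2/1 mM EDTA, centrifuged 50000g. 150-300 µg protein incubated 60 min, 37 °C with 0.5 nM [3H]NMS plus varied compound concentrations in PBS pH 7.2; filtration, scintillation counting. Nonspecific binding: 1 µM atropine. Ki via LIGAND using KD 164 pM; mean of 3-6 experiments ± SD.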

[4] = target: T4, Muscarinic acetylcholine receptor M4 (Homo sapiens, UniProt P08173); assay: Antimuscarinic potency and subset specificity was characterised by its inhibition of the [3H]NMS Binding to Muscarinic acetylcholine receptor M4 subtype; in short: as §1
T4 sequence (P08173 whole entry): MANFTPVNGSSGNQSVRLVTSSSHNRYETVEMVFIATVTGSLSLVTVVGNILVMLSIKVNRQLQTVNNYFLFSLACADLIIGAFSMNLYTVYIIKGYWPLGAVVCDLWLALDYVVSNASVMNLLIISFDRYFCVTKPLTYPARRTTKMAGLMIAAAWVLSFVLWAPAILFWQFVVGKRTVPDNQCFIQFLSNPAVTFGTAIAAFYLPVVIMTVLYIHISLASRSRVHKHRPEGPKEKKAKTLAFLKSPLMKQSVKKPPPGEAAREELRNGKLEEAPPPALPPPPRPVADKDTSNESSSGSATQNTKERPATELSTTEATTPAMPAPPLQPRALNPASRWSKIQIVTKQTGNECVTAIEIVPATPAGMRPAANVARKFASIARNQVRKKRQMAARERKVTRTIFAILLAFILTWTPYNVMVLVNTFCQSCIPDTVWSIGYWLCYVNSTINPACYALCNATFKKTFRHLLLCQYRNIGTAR

[5] = Selectivity ratio relative to atropine is [(atropine IC50 value for pancreas)/(compound IC50 value for pancreas)] / [(atropine KB value for ileum) /(compound KB value for ileum)]; assay type: tissue-based
In short: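 Rat pancreatic acini from male Sprague-Dawley rats, collagenase digested, exposed to 10^-5 M carbachol with varied compound levels. […] Ileum KB comes from Schild plots on male guinea pig distal ileum at 37 °C, ACh-induced isometric contraction, compound added 30 s before ACh. Ratio as printed, referenced to atropine.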

[6] = target: Muscarinic acetylcholine receptor M1 and M3 (Homo sapiens) (UniProt P20309+P11229); assay: Selectivity index is defined as the ratio of Ki value for m1 receptor / Ki value for m3 receptor; assay type: protein assay
Sequence of Muscarinic acetylcholine receptor M1 and M3 (Homo sapiens) (P20309 whole entry, looked up, one chain of several): as the sequence (P20309 whole entry) above

[7] = Selectivity index is defined as the ratio of Ki value for m3 receptor / Ki value for M4 receptor
[8] = target: T3, Muscarinic acetylcholine receptor M3; assay: Antimuscarinic potency and subset specificity was characterised by its inhibition of the [3H]NMS Muscarinic acetylcholine receptor M3 subtype; in short: as §1
[9] = target: T1, Muscarinic acetylcholine receptor M1; assay: Antimuscarinic potency and subset specificity was characterised by inhibition of the [3H]NMS Binding to Muscarinic acetylcholine receptor M1 subtype; in short: as §1
[10] = target: T2, Muscarinic acetylcholine receptor M2; assay: Antimuscarinic potency and subset specificity was characterised by inhibition of the [3H]NMS Binding to Muscarinic acetylcholine receptor M2 subtype; in short: as §1

Row | pKi [3] | Structure (SMILES) | pKi [1] | pKi [2] | pKi [4] | Selectivity [5] | Selectivity ratio [6] | Selectivity ratio [7] | pKi [8] | pKi [9] | pKi [10]
1 | 6.75 | CCN(CC)CCCCCOC(=O)C(C)(c1ccccc1)C1CCCCC1 (centres undefined) | 6.53 | 6.61 | 6.76 | 11.5 | 0.6 | 1 | – | – | –
2 | – | CCN(CC)CCOC(=O)C(C)(c1ccccc1)C1CCCCC1 (centres undefined) | 8.40 | 7.63 | 7.73 | 16.7 | 2.5 | 1.9 | 8.00 | – | –
3 | – | CCN(CC)CCOC(=O)C(C)(c1ccccc1)c1ccccc1 [APROFENE] | – | – | 8.13 | – | – | – | – | 8.68 | 8.03
4 | 7.51 | CN(C)CCCCOC(=O)C(C)(c1ccccc1)C1CCCCC1 (centres undefined) | 7.39 | 6.59 | 7.18 | – | – | – | – | – | –
5 | 6.80 | CCN(CC)CCCCOC(=O)C(C)(c1ccccc1)C1CCCCC1 (centres undefined) | 6.95 | 6.61 | 6.68 | – | – | – | – | – | –

Row | Structure (SMILES) | pKi [3] | pKi [1] | pKi [2] | pKi [4] | Selectivity [5] | Selectivity ratio [6] | Selectivity ratio [7] | pKi [8] | pKi [9] | pKi [10]
6 | CCN(CC)CCCOC(=O)C(C)(c1ccccc1)C1CCCCC1 (centres undefined) | 8.40 | 8.54 | 7.71 | 8.34 | 19.1 | 1.4 | 1.2 | – | – | –
7 | CN(C)CCCOC(=O)C(C)(c1ccccc1)C1CCCCC1 (centres undefined) | 8.77 | 8.72 | 7.57 | 8.82 | 30.8 | 0.9 | 0.9 | – | – | –
